Measured values as given in ChEMBL document CHEMBL3526129, “Species differences in tissue distribution and enzyme activities of arylacetamide deacetylase in human, rat, and mouse” (Drug Metab Dispos, 2012).

How the values were obtained:
Assay type in all cases: ADME
[1] = substrate: CCOc1ccc(NC(C)=O)cc1; test: (§1) Activity of AADAC in human jejunum microsome
How it was run: (§2)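 Hydrolase activity of tissue microsomes in 0.2 ml mixtures of 100 mM potassium phosphate (pH 7.4). Microsomal protein: 0.4 mg/ml for flutamide (0.025–0.75 mM) and phenacetin (0.05–4 mM); 0.5 mg/ml for rifampicin (0.005–1 mM). Products measured were FLU-1, p-phenetidine and 25-deacetylrifampicin, within linear ranges. Three independent experiments.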

[2] = substrate: CO[C@H]1/C=C/O[C@@]2(C)Oc3c(C)c(O)c4c(O)c(c(/C=N/N5CCN(C)CC5)c(O)c4c3C2=O)NC(=O)/C(C)=C\C=C\[C@H](C)[C@H](O)[C@@H](C)[C@@H](O)[C@@H](C)[C@H](OC(C)=O)[C@@H]1C; test: as §1; how it was run: as §2
[3] = substrate: CCOc1ccc(NC(C)=O)cc1; test: (§3) Activity of AADAC in human liver microsome; how it was run: as §2
[4] = substrate: CO[C@H]1/C=C/O[C@@]2(C)Oc3c(C)c(O)c4c(O)c(c(/C=N/N5CCN(C)CC5)c(O)c4c3C2=O)NC(=O)/C(C)=C\C=C\[C@H](C)[C@H](O)[C@@H](C)[C@@H](O)[C@@H](C)[C@H](OC(C)=O)[C@@H]1C; test: as §3; how it was run: as §2
[5] = substrate: CCOc1ccc(NC(C)=O)cc1; test: (§4) Activity of human recombinant AADAC
How it was run: (§5)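 Sf21 insect cells were infected with baculovirus carrying intact human, rat or mouse AADAC, harvested after 7 days, and homogenized by freeze-thaw. Homogenate was incubated in 100 mM potassium phosphate (pH 7.4). Flutamide (0.025–0.75 mM) used 0.4 mg/ml; phenacetin (0.05–4 mM) used 0.4 mg/ml for human and 0.2 mg/ml for rat or mouse; rifampicin (0.005–1 mM) used 0.5 mg/ml. Activity was normalized to immunoblot-derived AADAC expression units. Triplicate determinations.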

[6] = substrate: CO[C@H]1/C=C/O[C@@]2(C)Oc3c(C)c(O)c4c(O)c(c(/C=N/N5CCN(C)CC5)c(O)c4c3C2=O)NC(=O)/C(C)=C\C=C\[C@H](C)[C@H](O)[C@@H](C)[C@@H](O)[C@@H](C)[C@H](OC(C)=O)[C@@H]1C; test: as §4; how it was run: as §5
[7] = substrate: CCOc1ccc(NC(C)=O)cc1; test: Activity of AADAC in human kidney microsome; how it was run: as §2
[8] = substrate: CCOc1ccc(NC(C)=O)cc1; test: Activity of AADAC in human lung microsome; how it was run: as §2
[9] = substrate: CCOc1ccc(NC(C)=O)cc1; test: Activity of AADAC in mouse kidney microsome; how it was run: as §2
[10] = substrate: CCOc1ccc(NC(C)=O)cc1; test: Activity of AADAC in mouse lung microsome; how it was run: as §2
[11] = substrate: CCOc1ccc(NC(C)=O)cc1; test: Activity of AADAC in mouse liver microsome; how it was run: as §2
[12] = substrate: CCOc1ccc(NC(C)=O)cc1; test: Activity of AADAC in mouse jejunum microsome; how it was run: as §2
[13] = substrate: CCOc1ccc(NC(C)=O)cc1; test: Activity of mouse recombinant AADAC; how it was run: as §5
[14] = substrate: CCOc1ccc(NC(C)=O)cc1; test: Activity of AADAC in rat liver microsome; how it was run: as §2
[15] = substrate: CCOc1ccc(NC(C)=O)cc1; test: Activity of AADAC in rat kidney microsome; how it was run: as §2
[16] = substrate: CCOc1ccc(NC(C)=O)cc1; test: Activity of rat recombinant AADAC; how it was run: as §5
[17] = substrate: CCOc1ccc(NC(C)=O)cc1; test: Activity of AADAC in rat jejunum microsome; how it was run: as §2
[18] = substrate: CCOc1ccc(NC(C)=O)cc1; test: Activity of AADAC in rat lung microsome; how it was run: as §2

B1: Arylacetamide deacetylase (Homo sapiens) (protein)
chain: MGRKSLYLLIVGILIAYYIYTPLPDNVEEPWRMMWINAHLKTIQNLATFVELLGLHHFMDSFKVVGSFDEVPPTSDENVTVTETKFNNILVRVYVPKRKSEALRRGLFYIHGGGWCVGSAALSGYDLLSRWTADRLDAVVVSTNYRLAPKYHFPIQFEDVYNALRWFLRKKVLAKYGVNPERIGISGDSAGGNLAAAVTQQLLDDPDVKIKLKIQSLIYPALQPLDVDLPSYQENSNFLFLSKSLMVRFWSEYFTTDRSLEKAMLSRQHVPVESSHLFKFVNWSSLLPERFIKGHVYNNPNYGSSELAKKYPGFLDVRAAPLLADDNKLRGLPLTYVITCQYDLLRDDGLMYVTRLRNTGVQVTHNHVEDGFHGAFSFLGLKISHRLINQYIEWLKENL
- Km [1]: 2.5 mM
- Vmax [1]: 0.01 µmol/min/mg
- Km [2]: 0.3 mM
- Vmax [2]: 0.000212 µmol/min/mg
- Km [3]: 3.3 mM
- Vmax [3]: 0.0036 µmol/min/mg
- Km [4]: 0.4 mM
- Vmax [4]: 0.000273 µmol/min/mg
- Km [5]: 1.8 mM
- Km [6]: 0.2 mM
- Km [7]: 2.3 mM
- Vmax [7]: 0.0004 µmol/min/mg
- Km [8]: 7.4 mM
- Vmax [8]: 0.0008 µmol/min/mg

B2: Arylacetamide deacetylase (Mus musculus) (protein)
chain: MGKTISLLISVVLVAYYLYIPLPDAIEEPWKVVWETAFVKIGTDLASFGELLGISHFMETIQLLMSFQEVPPTSDEHVTVMETAFDSVPVRIYIPKRKSMALRRGLFYIHGGGWCLGSAAHFSYDTLSRWTAHKLDAVVVSTDYGLAPKHHFPRQFEDVYRSLRWFLQEDVLEKYGVDPRRVGVSGDSAGGNLAAAVTQQLIQDPDVKIKLKVQALIYPALQALDTNVPSQQEGSHFPVLTRSLMVRFWSEYFTTDRGLEKAMLLNQHVPMESSHLLQFVNWSSLLPERYKKSPVYKNPTPGSSELAQKYPGFIDVKACPLLANDNILHHLPKTYIITCQYDVLRDDGLMYVKRLQNVGVHVTHHHVEDGFHGTFSFPGLKLSERMKNQYLSWLIKNL
- Km [9]: 7.1 mM
- Vmax [9]: 0.0029 µmol/min/mg
- Km [10]: 2.9 mM
- Vmax [10]: 0.0001 µmol/min/mg
- Km [11]: 9.8 mM
- Vmax [11]: 0.0171 µmol/min/mg
- Km [12]: 11.2 mM
- Vmax [12]: 0.0014 µmol/min/mg
- Km [13]: 1.6 mM

B3: Arylacetamide deacetylase (Rattus norvegicus) (protein)
chain: MGRTIFLLISVVLVAYYIYIPLPDDIEEPWKIILGNTLLKLGGDLASFGELLGLNHFMDTVQLFMRFQVVPPTSDENVTVMETDFNSVPVRIYIPKRKSTTLRRGLFFIHGGGWCLGSAAYFMYDTLSRRTAHRLDAVVVSTDYGLAPKYHFPKQFEDVYHSLRWFLQEDILEKYGVDPRRVGVSGDSAGGNLTAAVTQQILQDPDVKIKLKVQALIYPALQALDMNVPSQQENSQYPLLTRSLLIRFWSEYFTTDRDLEKAMLLNQHVPVEFSHLLQFVNWSSLLPQRYKKGYFYKTPTPGSLELAQKYPGFTDVKACPLLANDSILHHLPMTYIITCQYDVLRDDGLMYVKRLQNTGVHVTHHHIEDGFHGALTLPGLKITYRMQNQYLNWLHKNL
- Km [14]: 29.8 mM
- Vmax [14]: 0.0059 µmol/min/mg
- Km [15]: 9.3 mM
- Vmax [15]: 0.0006 µmol/min/mg
- Km [16]: 5.8 mM
- Km [17]: 4.6 mM
- Vmax [17]: 0.0003 µmol/min/mg
- Km [18]: 5.3 mM
- Vmax [18]: 0.0001 µmol/min/mg
